“Also recorded” adds a separate entry of the source. Some results are limits rather than exact numbers.

The subject of data set [1] is mutant V600EB-Raf melanoma. Conditions: cited from earlier work.
Another data set concerns MDA-MB-231. Put plainly: MTS cell viability, MDA-MB-231 breast cancer. It is filed as cell-based. The note with it: read-out: IC50, Other cancer types, 24 h. In short, it runs like this:
(§1)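 Cells kept in DMEM with 1% Glutamax and 10% FBS at 37°C, 5% CO2. Seeded at 5×10^3 cells/well in 96-well plates and grown before treatment. Treated with DMSO vehicle or 0.62 to 40 µmol/L test compound for 24, 48 or 72 h. Viability read by MTS. IC50 per cell line derived from three independent experiments by curve fitting.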

A further data set has as its system MCF-7. Put plainly: MTS cell viability, MCF-7 breast cancer. It is filed as cell-based. The note with it: read-out: IC50, Other cancer types, 24 h. In short, it runs like this: as §1
The test system of a further data set is A-549. The experiment in a line: MTS cell viability, A-549 lung cancer. The format is cell-based. The note with it: read-out: IC50, Other cancer types, 24 h. In a few lines:
as §1

Another data set has as its system LNCap. Put plainly: MTS cell viability, LNCap prostate cancer. It is filed as cell-based. The note with it: read-out: IC50, Other cancer types, 24 h. In a few lines:
as §1

A further data set has as its system PC-3. The experiment in a line: MTS cell viability, PC-3 prostate cancer. Conditions: read-out: IC50, Other cancer types, 24 h. The format is cell-based. In a few lines:
as §1

The next data set concerns HT-1080. Put plainly: MTS cell viability, HT-1080 fibrosarcoma. The format is cell-based. The note with it: read-out: IC50, Other cancer types, 24 h. In a few lines: as §1
The subject of the next data set is MiA PaCa-2. Put plainly: MTS cell viability, MiA PaCa-2 pancreas cancer. The note with it: read-out: IC50, Other cancer types, 24 h. The format is cell-based. In a few lines:
as §1

The next data set relates to HCT-116. The experiment in a line: MTS cell viability, HCT-116 colon cancer. It is filed as cell-based. Conditions: read-out: IC50, Other cancer types, 24 h. In short, it runs like this: as §1
In a further data set the test system is HT-29. The experiment in a line: MTS cell viability, HT-29 colon cancer. It is filed as cell-based. The note with it: read-out: IC50, Other cancer types, 24 h. In a few lines: as §1
A further data set deals with SW-480. Put plainly: MTS cell viability, SW-480 colon cancer. The format is cell-based. The note with it: read-out: IC50, Other cancer types, 24 h. In short, it runs like this:
as §1

The subject of the next data set is melanoma cells. The experiment in a line: MTS cell viability, melanoma cell lines. The format is cell-based, human. In a few lines:
(§2)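 Melanoma lines (WM35, SbCl2, WM115, WM278.1, SK-MEL-24, 1205 Lu, UACC 903) and normal cells (FOM103 melanocytes, FF2441 fibroblasts, foreskin keratinocytes) seeded at 5×10^3 cells/well in 96-well plates. Exposed to DMSO vehicle or 0.62–40 µmol/L test compound for 24, 48 or 72 h, then MTS read. IC50 from three independent experiments per line, averaged across each group.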

A further data set relates to normal cells. Put plainly: MTS cell viability, normal cells. The format is cell-based, human. The note with it: read-out: average IC50, normal cells; average over normal cells. In a few lines:
as §2

In a further data set the test system is UACC 903 melanoma cells. The experiment in a line: Natural product library NPL-480 primary screen, MTS. It is filed as cell-based, human. Conditions: 5 µmol/L, 24 hours, UACC 903, MTS. In short, it runs like this:
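UACC 903 cells plated at 5×10^3 per well in 96-well plates for 24 h. Each library compound, from 10 mM DMSO stocks, added at 5 µmol/L final for 24 h. Viability read by MTS. Screen run three times and averaged.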

Data set [2] deals with UACC 903 and 1205 Lu cells. Put plainly: Apo-ONE caspase-3/7 apoptosis assay. Conditions: longer exposure. It is filed as cell-based, human.
For data set [3], the system named is UACC 903 and 1205 Lu cells. The experiment in a line: Cell cycle analysis, propidium iodide FACS. The note with it: 24 hours leelamine treatment, propidium iodide stained UACC 903 and 1205 Lu cells. It is filed as cell-based, human.
In another data set the test system is PI3K/Akt pathway. Put plainly: Western blot of pathway signaling, PI3K/Akt. It is filed as cell-based, human. The note with it: 3 to 6 µmol/L for 3 to 24 hours, UACC 903 and 1205 Lu. In a few lines:
(§3)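 1.5×10^6 melanoma cells plated in 100 mm dishes. After 48 h, treated with 3–6 µmol/L test compound for 3 to 24 h, then lysed in RIPA and immunoblotted with ECL detection; α-enolase as loading control. Probes: MAPK, phospho-Erk1/2 (Thr202/Tyr204) and total Erk1/2; PI3K/Akt, phospho-Akt (Ser473), total Akt, phospho-PRAS40 (Thr246), phospho-p70S6K (Thr389); STAT3, phospho-Stat3 (Tyr705), total Stat3.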
In general terms: In western blotting, separated proteins are transferred to a membrane and probed.

Another data set has as its system MAPK pathway. The experiment in a line: Western blot of pathway signaling, MAPK. The format is cell-based, human. The note with it: 3 to 6 µmol/L for 3 to 24 hours, UACC 903 and 1205 Lu. In short, it runs like this:
as §3

For a further data set, the system named is STAT3 pathway. Put plainly: Western blot of pathway signaling, STAT3. It is filed as cell-based, human. Conditions: UACC 903 and 1205 Lu. In short, it runs like this:
as §3

Data set [4] concerns UACC 903 xenografted melanoma tumors. Put plainly: Xenograft tumor growth, UACC 903. It is filed as in vivo, Athymic Nude-Foxn1nu mice. Conditions: UACC 903 xenograft, 5–7.5 mg/kg i.p. daily, versus DMSO vehicle control. In short, it runs like this:
(§4)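 Female Athymic Nude-Foxn1nu mice, 3–4 weeks old, injected s.c. above both rib cages with 1×10^6 UACC 903 or 1205 Lu cells in 0.2 mL DMEM with 10% FBS and 1% Glutamax. At day 6, with 50–75 mm3 tumors, mice randomized (5 mice/group, 2 tumors/mouse). Dosed i.p. daily for 3–4 weeks with DMSO vehicle or […] test compound, depending on cell line. Tumor size and body weight measured every 2 days.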

Data set [5] relates to 1205 Lu xenografted melanoma tumors. The experiment in a line: Xenograft tumor growth, 1205 Lu. The format is in vivo, Athymic Nude-Foxn1nu mice. The note with it: 1205 Lu xenograft, 5–7.5 mg/kg i.p. daily, versus DMSO vehicle control. In a few lines:
as §4

For data set [6], the system named is preexisting xenografted melanoma tumors. Put plainly: Xenograft tumor growth and body weight, UACC 903 or 1205 Lu. The format is in vivo, Athymic Nude-Foxn1nu mice. In a few lines: as §4
A further data set can be described thus: Toxicity assessment. It is filed as in vivo. The note with it: Swiss Webster mice; for blood markers of major organ function (ALP, ALT, AST, CK, CREA, GLU): 10 mg/kg i.p. daily. In short, it runs like this: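 Swiss Webster mice (n=5) given 5 or 10 mg/kg test compound i.p. daily for 22 days and weighed daily. At termination, blood taken by cardiac puncture into lithium heparin serum separator tubes for ALP, ALT, AST, CK, creatinine and glucose. On day 22 liver, spleen, kidney, intestine, lung and heart were formalin-fixed, paraffin-embedded, H&E stained and examined microscopically.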

The test system of another data set is UACC 903 tumors. The experiment in a line: Size and time matched tumors, Ki-67 immunohistochemistry. The format is in vivo, nude mice. Conditions: day 11, UACC 903 tumors, 7.5 mg/kg i.p. daily from day 6. In a few lines:
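Nude mice injected s.c. with 2.5×10^6 UACC 903 cells. From day 6, dosed i.p. daily to day 15 with DMSO vehicle or 7.5 mg/kg test compound. Size- and time-matched tumors harvested at days 11, 13 and 15 and immunostained with mouse anti-human Ki-67. Positive cells scored as % of total cells, ≥6 tumors, 4–6 fields each.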

For the next data set, the system named is pAkt (Ser473). Put plainly: Western blot of size and time matched tumor lysates, pAkt. The format is in vivo, nude mice. The note with it: days 11, 13 and 15, 7.5 mg/kg i.p. daily from day 6, versus DMSO. In short, it runs like this:
(§5)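 Same size- and time-matched UACC 903 s.c. tumors in nude mice: 7.5 mg/kg test compound or DMSO vehicle given i.p. daily from day 6. Lysates from tumors harvested at days 11, 13 and 15 immunoblotted for pAkt (Ser473) or pStat3 (Tyr705), compared with vehicle-treated tumors.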

Another data set relates to pStat3 (Tyr705). The experiment in a line: Western blot of size and time matched tumor lysates, pStat3. The format is in vivo, nude mice. The note with it: days 11, 13 and 15, 7.5 mg/kg i.p. daily from day 6, versus DMSO. In a few lines: as §5
In another data set the test system is cannabinoid receptor CB1. The note with it: cited from earlier work.
The next data set deals with G-protein activity. Conditions: cited from earlier work.

For the compound `CCCS(=O)(=O)Nc1ccc(F)c(C(=O)c2c[nH]c3ncc(-c4ccc(Cl)cc4)cc23)c1F` [Zelboraf], the progression-free survival in [1] is listed as 6.2 months. Besides, the “partial or complete anti-tumor response rate” value in data set [1] (patients having mutant V600EB-Raf, first 2-month treatment cycle) was “approximately 80%”.
For `CC(C)c1ccc2c(c1)CC[C@H]1[C@](C)(CN)CCC[C@]21C` [leelamine, Dehydroabietylamine], the IC50 (commonly the concentration needed to halve the response being measured) with MDA-MB-231 came to 5.82 ± 0.87 µM; in the data set with MCF-7, 7.12 ± 1.3 µM; in the data set on A-549, 8.81 ± 0.82 µM; with LNCap, 10.9 ± 0.23 µM; in the data set on PC-3, 5.41 ± 2.6 µM; in the data set on HT-1080, 4.01 ± 0.27 µM. For the same compound, the IC50 with MiA PaCa-2 is 4.69 ± 0.37 µM; in the data set with HCT-116 it was 4.8 ± 0.5 µM; with HT-29, 5.95 ± 1.23 µM; in the data set on SW-480, 1.55 ± 0.33 µM; with melanoma cells (read-out: average IC50, cultured melanoma cells, average over melanoma cells), 2 µM; in the data set with normal cells it was 9.3 µM. The “fold more effective at inhibiting cultured melanoma cell survival than normal cells” value in the data set with melanoma cells (melanoma cells versus normal cells, average) is 4.5 fold. Also, the “decrease in cell viability” value in the data set on UACC 903 melanoma cells is reported as “approximately 95%”. In [2], this compound returned an increase in apoptosis of 600%. In data set [3], the cell cycle distribution result is “increase in the sub-G0/G1 and G0/G1 cell populations, with a corresponding decrease in the S-phase population”. The “signaling through PI3K pathway” value in the data set on PI3K/Akt pathway is “Decreased signaling”. Moreover, the “signaling through MAPK pathway” value in the data set with MAPK pathway is given as “Decreased signaling”. Further, the “signaling through STAT3 pathway” value with STAT3 pathway (3 to 6 µmol/L for 3 to 24 hours) is “Decreased signaling”. Further, in the data set with STAT3 pathway (3 to 6 µmol/L), the “time from which inhibition of STAT3 pathway occurred” value is no less than 12 h. The “reduction of tumor volume” value in data set [4] was 61%; in [5], 57%. For the same compound, the “inhibition of growth of preexisting xenografted melanoma tumors, average” value in data set [6] (average of UACC 903 and 1205 Lu xenografts, i.p. daily for 3 to 4 weeks) is on record as 60%. Further, the animal body weight result in [6] (xenograft-bearing nude mice, leelamine i.p. daily versus DMSO control) is recorded as “no significant differences”. Further, the “blood markers of major organ function (ALP, ALT, AST, CK, CREA, GLU)” value in the data set “Toxicity assessment” (after 22 days, 10 mg/kg) was “No significant differences; also recorded: negligible toxicity”; in the data set “Toxicity assessment” (after 22 days, listed as Leelamine, 10 mg/kg), “without affecting”. Also, the “histological examination of H&E stained vital organ sections (cellular morphology or overall structure)” value in “Toxicity assessment” (10 mg/kg, after 22 days, liver, spleen, kidney, intestine, lung, heart, 10 mg/kg) is on record as “no change; also recorded: no differences”. Also, the body weights result in “Toxicity assessment” (5 or 10 mg/kg i.p. daily, 22 days) is “No significant difference”. In addition, in the data set on UACC 903 tumors, the “reduction in proliferating cells (Ki-67)” value is 50%. Besides, in the data set with pAkt (Ser473), the “active pAkt (Ser473) in tumor lysates” value is given as “decreased; also recorded: inhibition”. In the data set on pStat3 (Tyr705), the “pStat3 (Tyr705) in tumor lysates” value is “decreased; also recorded: inhibition”. Moreover, in the data set on cannabinoid receptor CB1, the “binding to the cannabinoid receptor CB1” value is recorded as “weakly binding”. Further, in the data set on G-protein activity, the “stimulation of G-protein activity” value is “not stimulating”.
